RGS4 inh: human RGS4 inhibition. P49798. HEK293 M3R/RGS4 inducible, Fluo-4 calcium flux; active compounds read high; triggered by carbachol at its EC20. B-score at 10 µM. actives 0.45% (n = 310,000). AID 463165;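 active = B-score, a plate-corrected calcium signal, over three deviations above library mean, with baseline fluorescence within five deviations of library mean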;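 also: RGS4 expression induced by doxycycline in cells with stable M3 receptor; B-score is computed from the integrated fluorescence ratio over baseline after carbachol; higher B-score means a larger calcium signal and so more RGS4 inhibition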
Target sequence (P49798 whole entry, looked up): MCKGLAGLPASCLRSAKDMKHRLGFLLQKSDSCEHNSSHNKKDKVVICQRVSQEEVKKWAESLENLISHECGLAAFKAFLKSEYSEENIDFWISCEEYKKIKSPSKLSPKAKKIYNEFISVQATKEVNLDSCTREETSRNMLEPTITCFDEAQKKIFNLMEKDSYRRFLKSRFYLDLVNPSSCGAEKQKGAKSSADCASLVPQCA
RGS4 pot: potentiators or activators of RGS4. HEK293 M3R/inducible RGS4, carbachol calcium flux Fluo4; active compounds read low. B-score at 10 µM. actives 0.92% (n = 310,000). AID 463111;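 active = B-score of the integrated calcium signal more than 4 SD below the library mean, with starting fluorescence not abnormally high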;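 also: negative B-score means reduced calcium response which marks RGS4 activation or potentiation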
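test system = HEK293 cells with stable M3R and inducible RGS4 | schedule = recording 10 s baseline at 1 Hz, 100 s post-agonist | technique = Fluo4-AM (2 µM) calcium-flux fluorescence, kinetic read | measure = Agonist-evoked peak-minus-minimum fluorescence over baseline, integrated ratio, B score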
MrgX1 antagonist: human MrgX1 receptor antagonism, primary screen | Q96LB2 | MRGX1-HEK293 calcium flux, Fluo-4, BAM8-22 antagonism; active compounds read low | B-score at 10 µM | actives 1.3% (n = 310,000) | AID 588676;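 active = calcium-response B-score plate-corrected more than 3 library SD below zero, starting fluorescence within 5 deviations, no agonist response on first addition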;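 also: peak minus trough fluorescence over baseline after final BAM8-22 challenge near maximal dose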
Target sequence (Q96LB2 whole entry, looked up): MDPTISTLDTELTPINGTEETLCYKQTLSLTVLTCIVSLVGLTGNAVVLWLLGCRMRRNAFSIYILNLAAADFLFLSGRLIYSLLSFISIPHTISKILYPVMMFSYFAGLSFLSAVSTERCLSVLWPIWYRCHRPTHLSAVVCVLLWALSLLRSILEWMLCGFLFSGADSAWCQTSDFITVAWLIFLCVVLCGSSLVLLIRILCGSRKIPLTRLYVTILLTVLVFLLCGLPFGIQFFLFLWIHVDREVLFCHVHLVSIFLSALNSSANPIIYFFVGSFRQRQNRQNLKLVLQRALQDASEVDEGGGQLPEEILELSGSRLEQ
MrgX1 PAM: allosterically activates human MrgX1 receptor signaling; Q96LB2; MrgX1-HEK293, Fluo-4 calcium flux, FDSS; active compounds read high; B-score at 10 µM; actives 0.63% (n = 310,000); AID 588675;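 active = plate-corrected calcium response at least 3 library SD above typical, normal starting fluorescence, not activating the receptor alone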;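 also: compound read alongside a low EC10 to EC30 dose of BAM8-22 agonist; peak minus trough fluorescence over baseline measured at the second addition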
MrgX1 agonist: human MrgX1 receptor agonism, primary screen; Q96LB2; MrgX1-HEK293 cells, Fluo-4 calcium fluorescence, agonist mode; active compounds read high; B-score at 10 µM; actives 0.44% (n = 310,000);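 active = calcium response B-score plate-corrected fluorescence ratio at least 3 library SD, with starting fluorescence B-score inside 5 SD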
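Material: MrgX1-expressing HEK293 cells / Dosing: compound as first of three additions / Incubation: overnight seeding, then 1 h dark dye loading / Signal: Fluo-4 NW calcium fluorescence / Evaluation: B-scored fluorescence response ratio / Benchmarks: positive and negative control wells on each plate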
Starred values were filed as active, the others as inactive; i = inactive; / = not tested or not shown. Sampled rows, rich in hits. Any-hit rate of the full collection: about 3.5%.

SMILES	RGS4 inh	RGS4 pot	MrgX1 antagonist	MrgX1 PAM	MrgX1 agonist
CC[n+]1ccccc1/C=C1\Sc2ccc(C)cc2N1C	i	i	-8.4*	i	i
c1ccc(COc2ccc(OCCCCN3CCCC3)cc2)cc1	i	-8.8*	i	i	i
CCOc1ccccc1OCCC(=O)OCC(=O)Nc1c(C)nn(-c2ccccc2)c1C	i	i	i	i	i
COC(=O)c1ccc2c(c1)C(C)(C)C(/C=C/c1ccccc1O)=[N+]2C	i	-7.2*	i	i	i
CSc1c(C#N)c(N)nc2sc(C(=O)c3ccc(Cl)c(Cl)c3)c(N)c12	i	i	-5.2*	i	i
OCC1CCCCN1CC(O)COC(c1ccc(F)cc1)c1ccc(F)cc1 (stereo unspecified)	i	i	i	i	i
COc1cc(/C=C2\N=C(c3ccccc3)OC2=O)ccc1OC(C)=O	i	i	i	i	i
O=S1(=O)c2ccccc2N=NN1Cc1ccc(Cl)c(Cl)c1	i	i	i	i	29*
Cc1cc(NC(=O)CCC(=O)N(Cc2ccco2)C2(C(=O)NC3CCCCC3)CCCC(C)C2)no1 (stereo unspecified)	i	i	i	i	i
CC(C)c1ccc(/C=C/C(=O)NCc2ccc(S(N)(=O)=O)cc2)cc1	i	i	-6.8*	i	i
CCOC(=O)C1CCCN(S(=O)(=O)c2cc3[nH]c(=O)c(=O)[nH]c3cc2C)C1 (stereo unspecified)	i	i	i	i	i
Clc1ccc(-c2csc(N/N=C/c3ccco3)n2)cc1	i	i	i	i	i
CCOC(=O)N1CCN(C(=O)/C(=C/c2ccc(Br)cc2)NC(=O)c2ccc(OC)cc2)CC1	i	i	i	i	i
Cc1nnc(N/N=C/c2ccc(Br)cc2)n1N	i	i	i	18*	i
CCCOC1CCCN(C(=O)c2ccc(OC3CCN(Cc4ccccn4)CC3)cc2)C1 (stereo unspecified)	i	i	i	i	i
CC(=O)c1ccc(N=C2NC(=O)C(CO)(CO)S2)cc1	i	i	i	i	i
CCN(CC)CCC/C(=N\O)C(O)(c1ccccc1)c1ccccc1	i	-10*	i	i	i
CCOc1ccc(C2NC(=O)CCC2[N+](=O)[O-])cc1 (stereo unspecified)	i	i	i	i	i
O=C1Nc2ccccc2C1(O)C/C(=N/O)c1ccccc1 (stereo unspecified)	i	i	-7.5*	i	i
Cc1ccc(NC(=O)CNC(=O)c2cccs2)c(O)c1	i	i	i	i	i
O=C(CCC1CCCCC1)NCCN1C2=NC[C@@H](Cc3ccccc3)N2C[C@H]1Cc1ccc(O)cc1	i	-7.1*	i	i	i
O=c1c2c([N+](=O)[O-])cc([N+](=O)[O-])cc2sn1Cc1ccccc1	i	i	i	i	37*
C[C@]12C=CC(=O)C=C1CC[C@@H]1C2=CC[C@]2(C)[C@@H](C(=O)CN3CCN(c4cc(N5CCCC5)nc(N5CCCC5)n4)CC3)CC[C@@H]12	i	i	i	i	38*
CCCCCOc1ccc(CSC(=N)N)cc1[N+](=O)[O-]	i	-7.8*	i	i	49*
Cc1ccc2nc(NC(=O)C3CCN(C(=O)c4ccc(F)cc4)CC3)sc2c1	i	i	i	i	i
SMILES	RGS4 inh	RGS4 pot	MrgX1 antagonist	MrgX1 PAM	MrgX1 agonist
CCN(CC)CCOC(=O)c1ccc(NC(=O)CCCN2C(=O)/C(=C\c3cccs3)SC2=S)cc1	i	-7.6*	i	i	i
C=CCn1c(C(O)c2ccccc2)nc2ccccc21 (stereo unspecified)	i	i	i	i	i
COc1cc(/C=N/NC(=O)c2ccccn2)ccc1OC(=O)c1ccccc1Br	i	-8.1*	i	i	i
NC(=NCc1ccccc1)c1cccc([N+](=O)[O-])c1	i	i	i	i	i
O=C1NC(=S)N/C1=C/c1cccc2ccccc12	i	i	i	i	i
CC1CCc2c(sc3nc(C(C)(C)C)nc(N4CCN(C(=O)CCl)CC4)c23)C1 (stereo unspecified)	i	-7.6*	i	i	i
Nc1nc2c(ncn2[C@H]2C[C@H](O)[C@@H](CO)O2)c(=O)[nH]1	i	i	i	i	i
CCc1ccccc1NC(=O)CSc1nc(-c2ccccc2)nn1C(=O)c1cccc([N+](=O)[O-])c1	i	i	i	i	i
O=C(CN(C(=O)CNC(=O)c1ccco1)c1ccc(F)cc1)NC1CCCCC1	i	i	i	i	i
N#C/C(=N\Nc1cccc(C(F)(F)F)c1)C(=O)c1csc(-c2cccnc2)n1	i	i	-5.7*	i	i
CCN(CC)c1ccc(/C=C2\C(=O)N(c3nnc(C)c(=O)[nH]3)N=C2C)cc1	i	i	i	i	42*
O=C1Cc2ccccc2C(=O)N1c1cccc(Cl)c1	i	i	i	i	i
CCOC(=O)c1ccc(Nc2nc(-c3cccnc3)nc3ccccc23)cc1	i	-7.1*	i	i	i
CC(C)CNC(=O)/C(C#N)=C1\N=C(NC(=O)c2ccco2)c2ccccc21	i	i	-4.8*	i	i
COc1ccc(CCNc2oc(COc3ccc(Br)cc3)nc2C#N)cc1OC	i	-7.5*	i	i	i
COC(=O)N/N=C/c1c(C)c(C(=O)c2ccc(F)cc2)n2ccccc12	i	i	i	i	i
Cc1ccc(CSCc2ccc(C(=O)NCCCN3CCOCC3)o2)cc1	i	i	i	6.7*	i
CCNc1ccc(Br)cc(C(=O)/C=C/c2ccccc2Cl)c1=O	i	i	-6*	i	i
COc1ccc(/C=C2\SC(=S)N(C(C(=O)O)c3ccccc3)C2=O)c(OC)c1 (stereo unspecified)	i	i	-5.2*	i	i
CCCc1nc2ccccc2c(=O)n1NC(=O)c1c(O)c2cccc3c2n(c1=O)CCC3	i	i	-5.7*	i	i
COc1ccc(/C=N/N=C/c2ccc(OC)c(OC)c2)cc1OC	i	i	i	i	i
